Calls of active or inactive are those of the source. No cut-off for these calls is given here.
What was measured:
[1] = Metabolic stability in mouse liver microsomes assessed as compound remaining at 2.5 uM and measured after 45 mins in presence of NADPH by LC-MS/MS analysis; assay type: ADME, Microsome; conditions: read-out: Stability
[2] = Antitumor activity in high alert medicated patient derived human GBM1 cells xenografted in immunodeficient nude mouse model assessed as T/C ratio at 50 mg/kg,ip QD cotreatment with Temozolomide at 42 mg/kg,po QD and measured from 9 to 11 days; assay type: functional; conditions: time 9-11 day
Outline: (§1)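 Female athymic nude mice bearing subcutaneous GBM1-HAM PDX fragments (20 mm³); treatment began day 11 post-implant at tumour volumes 75-196 mm³, 10 per group. Compound i.p. daily in cyclodextrin vehicle (17 days alone, 27 days in combination); temozolomide 42 mg/kg p.o. daily for 5 days in PBS/glucose/Tween 80. Calliper volumes three times weekly; body weight and clinical signs monitored.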

[3] = Metabolic stability in mouse plasma assessed as compound remaining at 5 uM and measured after 120 mins by UPLC-MS/MS analysis; assay type: ADME, cell-free; conditions: read-out: Stability
Outline: (§2)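 Male mouse plasma at 37 °C with compound added from a 5 µM solution […]. Sampled at 0, 15, 30, 45, 60 and 120 min, quenched with acetonitrile and read by LC-MS/MS (MRM) in duplicate. Procaine positive control. Remaining % and t1/2 derived from MRM area relative to t = 0.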

[4] = molecular target: T1, Oxysterol-binding protein 1 (Homo sapiens) (UniProt P22059); assay: Inhibition of human OSBP in human hTERT-RPE1 cells co-transfected with GFP-P4MSidM and TagBFP-betaGalT1 assessed as increase in PI4P at TGN by measuring GFP-P4M fluorescence and measured after 50 mins by immunofluorescence analysis; assay type: cell-based
T1 sequence (whole entry): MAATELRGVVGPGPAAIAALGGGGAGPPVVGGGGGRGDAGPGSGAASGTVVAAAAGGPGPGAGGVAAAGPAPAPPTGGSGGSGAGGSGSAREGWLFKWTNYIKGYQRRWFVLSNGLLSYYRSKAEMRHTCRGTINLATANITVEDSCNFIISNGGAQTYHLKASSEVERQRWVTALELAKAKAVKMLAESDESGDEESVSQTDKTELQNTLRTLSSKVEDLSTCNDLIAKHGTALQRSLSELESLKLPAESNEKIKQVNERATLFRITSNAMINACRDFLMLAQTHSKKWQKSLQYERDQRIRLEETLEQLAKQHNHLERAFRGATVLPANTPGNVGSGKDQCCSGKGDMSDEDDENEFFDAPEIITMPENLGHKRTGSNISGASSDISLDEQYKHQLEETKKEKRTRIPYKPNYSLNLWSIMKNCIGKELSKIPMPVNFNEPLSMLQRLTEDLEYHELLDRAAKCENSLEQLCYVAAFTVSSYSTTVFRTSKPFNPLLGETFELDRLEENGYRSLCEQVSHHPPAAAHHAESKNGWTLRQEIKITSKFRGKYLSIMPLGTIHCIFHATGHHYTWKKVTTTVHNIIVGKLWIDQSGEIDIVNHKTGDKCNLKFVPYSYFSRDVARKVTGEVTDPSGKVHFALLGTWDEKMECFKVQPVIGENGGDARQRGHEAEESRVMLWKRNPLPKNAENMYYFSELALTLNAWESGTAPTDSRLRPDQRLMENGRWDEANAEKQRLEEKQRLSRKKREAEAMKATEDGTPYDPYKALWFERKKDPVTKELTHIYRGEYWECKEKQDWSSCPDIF
Outline: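 hTERT-RPE-1 cells electroporated with GFP-P4M^SidM (PI4P probe) and TagBFP-βGalT1, plated 18-24 h. Timelapse confocal imaging at 37 °C after compound addition, with P4M-GFP intensity at the TGN tracked over time and compared before and 50 min after addition. Mean of 4 to 6 independent experiments ± SEM.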

[5] = test system: U-87 MG; assay: Induction of autophagy in human U-87 MG cells assessed as increase in LC3II expression at 0.05 to 1 uM incubated for 48 hrs by Western blot analysis; assay type: functional, cell-based; conditions: U-87MG ATCC
Outline: (§3)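 U-87 MG cells cultured two days, then exposed 48 h to increasing doses. Lysed in RIPA with protease inhibitors; 5 µg protein run on 4-20% SDS gels and transferred to PVDF. Probed for phospho/total AKT, S6, S6K, P62 and LC3, detected by ECL. Band intensities normalized to β-actin.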

[6] = Metabolic stability in mouse plasma assessed as half life at 5 uM and measured upto 120 mins by UPLC-MS/MS analysis; assay type: ADME, cell-free; outline: as §2
[7] = Drug uptake in human hTERT-RPE1 cells assessed as drug co-localization with OSBP perinuclear region of cell incubated for 30 mins by immunofluorescence analysis; assay type: ADME, cell-based; conditions: tert-rpe1, 0.5 h
Outline: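 hTERT-RPE-1 cells incubated 30 min with compound, then fixed (4% paraformaldehyde, 0.1% glutaraldehyde, 10 min), quenched with 50 mM NH₄Cl and permeabilized in saponin 0.05%/BSA 0.2%. Immunolabeled for OSBP and TGN-46. Compound imaged directly by UV-adapted widefield fluorescence (excitation 330, emission 410 nm).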

[8] = Antitumor activity in high alert medicated patient derived human GBM1 cells xenografted in immunodeficient nude mouse model assessed as tumor growth inhibition at 50 mg/kg,ip QD and measured after 9 to 11 days; assay type: functional; outline: as §1
[9] = Toxicity in immunodeficient mouse assessed as body weight change at 100 mg/kg,ip QD for 5 days; assay type: organism-based; conditions: in vivo, 120 h, time 5 day
[10] = Antitumor activity in high alert medicated patient derived human GBM1 cells xenografted in immunodeficient nude mouse model assessed as change in tumor volume at 50 mg/kg,ip QD and measured after 11 days relative to control; assay type: functional; conditions: time 11 day; outline: as §1
[11] = test system: A549; assay: Antiproliferative activity against human A549 cells assessed as inhibition of cell proliferation incubated for 72 hrs by CellTiter-Glo luminescent assay; assay type: functional, cell-based; conditions: A549, 72 h
Outline: (§4)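 A549 in RPMI 1640 and U-87MG in DMEM, each with 10% FCS and 1% glutamine, at 37 °C and 5% CO₂. Cells seeded at 3000/well, dosed the next day, treated 72 h. Viability read by CellTiter-Glo luminescence with DMSO-treated cells set to 100%. IC50 taken from survival curves over three independent experiments.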

[12] = test system: U-87 MG; assay: Antiproliferative activity against human U-87 MG cells assessed as inhibition of cell proliferation incubated for 72 hrs by CellTiter-Glo luminescent assay; assay type: functional, cell-based, U-87MG ATCC; outline: as §4
[13] = Toxicity in immunodeficient nude mouse model xenografted with high alert medicated patient derived human GBM1 cells assessed as body weight change at 50 mg/kg,ip QD for 27 days cotreatment with Temozolomide at 42 mg/kg,po QD for 5 days; assay type: organism-based; conditions: in vivo, 648 h, time 27 day; outline: as §1
[14] = molecular target: T2, mTORC1 (Homo sapiens) (UniProt P42345+Q8N122+Q9BVC4); assay: Inhibition of mTORC1 signalling in human U-87 MG cells assessed as decrease in S6 phosphorylation at S240/244 residue at 0.05 to 1 uM incubated for 48 hrs by Western blot analysis; assay type: cell-based; outline: as §3
[15] = molecular target: T2, mTORC1 (Homo sapiens); assay: Inhibition of mTORC1 signalling in human U-87 MG cells assessed as decrease in S6K phosphorylation at T389 residue at 0.05 to 1 uM incubated for 48 hrs by Western blot analysis; assay type: cell-based; outline: as §3

T2 sequence (Q8N122 whole entry, looked up, other chains not shown): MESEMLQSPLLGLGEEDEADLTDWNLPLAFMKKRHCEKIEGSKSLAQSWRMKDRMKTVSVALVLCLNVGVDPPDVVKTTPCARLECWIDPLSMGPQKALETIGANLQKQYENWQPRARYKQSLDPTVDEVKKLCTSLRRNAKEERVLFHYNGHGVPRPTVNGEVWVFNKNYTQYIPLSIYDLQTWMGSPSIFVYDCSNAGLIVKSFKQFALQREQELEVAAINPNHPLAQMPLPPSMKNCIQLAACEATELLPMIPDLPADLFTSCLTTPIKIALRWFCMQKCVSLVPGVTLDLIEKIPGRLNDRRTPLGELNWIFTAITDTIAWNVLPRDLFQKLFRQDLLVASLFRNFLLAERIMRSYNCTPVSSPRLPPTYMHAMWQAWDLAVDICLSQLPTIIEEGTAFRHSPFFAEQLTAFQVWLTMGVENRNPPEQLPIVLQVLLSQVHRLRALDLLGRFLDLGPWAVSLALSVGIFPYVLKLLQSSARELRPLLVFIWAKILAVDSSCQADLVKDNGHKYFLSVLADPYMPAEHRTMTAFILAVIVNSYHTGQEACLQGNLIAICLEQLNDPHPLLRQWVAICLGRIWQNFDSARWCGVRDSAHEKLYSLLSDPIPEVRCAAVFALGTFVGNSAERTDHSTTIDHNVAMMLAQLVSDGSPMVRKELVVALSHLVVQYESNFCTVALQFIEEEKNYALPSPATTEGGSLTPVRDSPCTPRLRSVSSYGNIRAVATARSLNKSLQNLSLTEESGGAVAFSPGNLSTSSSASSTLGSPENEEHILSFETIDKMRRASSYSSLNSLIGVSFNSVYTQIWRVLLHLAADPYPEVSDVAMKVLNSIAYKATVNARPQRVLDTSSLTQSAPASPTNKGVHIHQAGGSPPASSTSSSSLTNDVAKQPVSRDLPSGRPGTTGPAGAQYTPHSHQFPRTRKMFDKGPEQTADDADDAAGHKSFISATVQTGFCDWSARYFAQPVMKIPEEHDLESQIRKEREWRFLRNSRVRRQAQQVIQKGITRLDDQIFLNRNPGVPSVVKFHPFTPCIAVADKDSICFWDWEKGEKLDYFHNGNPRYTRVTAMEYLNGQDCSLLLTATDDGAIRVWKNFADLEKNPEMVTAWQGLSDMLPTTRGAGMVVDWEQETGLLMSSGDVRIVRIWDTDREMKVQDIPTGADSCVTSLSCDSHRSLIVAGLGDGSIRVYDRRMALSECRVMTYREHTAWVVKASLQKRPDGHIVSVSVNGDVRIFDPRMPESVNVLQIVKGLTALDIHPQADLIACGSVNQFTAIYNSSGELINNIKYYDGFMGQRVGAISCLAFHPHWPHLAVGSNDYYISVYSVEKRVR
T2 sequence (Q9BVC4 whole entry, looked up, other chains not shown): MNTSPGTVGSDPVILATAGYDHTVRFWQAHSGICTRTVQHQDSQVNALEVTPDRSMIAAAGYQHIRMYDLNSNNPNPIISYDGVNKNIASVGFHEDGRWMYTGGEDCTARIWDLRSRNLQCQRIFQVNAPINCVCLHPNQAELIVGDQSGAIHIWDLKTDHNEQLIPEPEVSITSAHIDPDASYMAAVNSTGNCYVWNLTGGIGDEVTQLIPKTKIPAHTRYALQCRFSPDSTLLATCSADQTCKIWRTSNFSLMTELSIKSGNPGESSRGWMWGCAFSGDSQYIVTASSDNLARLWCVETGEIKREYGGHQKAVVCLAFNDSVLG

CC1(C)CCc2c(O)cc(/C=C/c3cc(O)c4c(c3)C[C@@H]3C(C)(C)[C@H](OC=O)CC[C@@]3(C)O4)cc2O1
remaining at 0.75 h, 2.5 µM [1]: 5.3%
T/C [2]: 41.43%
remaining at 2 h, 5 µM [3]: 20.2%
inhibition [4]: Active
Activity [5]: Dose-Dependent Effect
half-life at 5 µM [6]: 51 min
Drug uptake [7]: Active
TGDI at 50 mg/kg [8]: 1.37%
Activity [9]: Non-Toxic
Activity [10]: 625.61%
IC50 [11]: 733 nM
IC50 [12]: 12.4 nM
Activity [13]: Non-Toxic
inhibition [14]: Dose-Dependent Effect
inhibition [15]: Dose-Dependent Effect
